Experimental data published in ChEMBL document CHEMBL1795280, “Design, synthesis and activity of a potent, selective series of N-aryl pyridinone inhibitors of p38 kinase” (Bioorg Med Chem Lett, 2011).
pIC50: −log10 of the molar value. Blank lines part the entries; values can stand above or below the compound they belong to. Activity calls are given as the source filed them. The calls are words filed in the database; no cut-off is given here.

What was measured:
[1] = target: T1, Mitogen-activated protein kinase 14 (Homo sapiens, UniProt Q16539); experiment: Inhibition of p38alpha assessed as phosphorylation of […] after 60 mins by fluorescence assay
T1 sequence (Q16539 whole entry): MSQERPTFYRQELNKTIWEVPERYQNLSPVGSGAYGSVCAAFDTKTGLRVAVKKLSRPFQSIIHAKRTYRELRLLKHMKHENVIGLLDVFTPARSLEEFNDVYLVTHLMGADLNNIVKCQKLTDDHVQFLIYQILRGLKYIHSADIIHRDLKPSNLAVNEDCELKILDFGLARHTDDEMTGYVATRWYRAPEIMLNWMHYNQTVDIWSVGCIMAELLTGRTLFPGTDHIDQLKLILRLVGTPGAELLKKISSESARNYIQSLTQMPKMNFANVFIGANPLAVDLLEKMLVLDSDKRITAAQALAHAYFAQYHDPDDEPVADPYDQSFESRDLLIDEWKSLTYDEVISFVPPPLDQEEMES
Outline: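 Cascade assay in which activated p38α (6 pM final) activates unactivated MK2 (1 nM), which phosphorylates FITC-labelled Hsp27 peptide (1 nM) with […]. Inhibitor 0.2–10,000 nM. Room temperature, 60 min, EDTA quench. Phospho-peptide quantified by Caliper LabChip; IC50.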

PBMC = experiment: Antiinflammatory activity in human PBMC assessed as inhibition of LPS-induced TNFalpha production treated 1 hr before LPS challenge measured after 18 hrs; assay type: functional, cell-based
Outline: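 PBMCs isolated by Ficoll from heparinized blood of two healthy donors, in DMEM with 5% endotoxin-free FBS, 2.5 × 10⁵ cells/well. Pretreated 1 h with compound (0.0001–25 µM range), then stimulated 18 h with 22 ng/ml LPS. Final DMSO 0.25%. Secreted TNFα measured by MSD; IC50 reported.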

[2] = Metabolic stability in human liver microsomes assessed as compound remaining at 2 uM after 45 mins by LC/MS analysis; assay type: ADME, Microsome; conditions: read-out: Stability
[3] = Metabolic stability in rat liver microsomes assessed as compound remaining at 2 uM after 45 mins by LC/MS analysis; assay type: ADME, Microsome; conditions: read-out: Stability
Rattus norvegicus [4] = experiment: Antiinflammatory activity in Lewis rat assessed as inhibition of LPS-induced TNFalpha production at 5 mg/kg, po administered 4 hrs before LPS challenge by ELISA; assay type: functional
Outline: (§1)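 Adult male Lewis rats (225–250 g), fasted 18 h with free access to water. Compound or vehicle given by oral gavage (1 mL). LPS (E. coli 0111:B4) given 1 mg/kg i.v. in saline 2, 4 or 6 h later. Serum taken by cardiac puncture 90 min after LPS. TNFα quantified against a recombinant rat TNF standard curve with a four-parameter fit. Two vehicle groups per experiment, three experiments.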

[5] = target: Tyrosine-protein kinase BTK (Homo sapiens) (UniProt Q06187); experiment: Inhibition of BTK at 10 uM
[6] = Clearance in iv and po dosed Sprague-Dawley rat; assay type: ADME, organism-based; conditions: in vivo
[7] = Half life in iv and po dosed Sprague-Dawley rat; assay type: ADME, organism-based; conditions: in vivo
[8] = Bioavailability in iv and po dosed Sprague-Dawley rat; assay type: ADME, organism-based; conditions: in vivo
[9] = Solubility of the compound; assay type: physicochemical
Rattus norvegicus [10] = experiment: Antiarthritic activity in Lewis rat assessed as inhibition of streptococal cell wall-induced increase of paw volume at 60 mg/kg, po qd for 10 days administered 10 days after streptococal cell wall challenge by displacement plethysmometer analysis; assay type: functional; conditions: 240 h
Outline: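 Female Lewis rats given intraperitoneal group A streptococcal cell wall peptidoglycan-polysaccharide ([…] bodyweight). Only animals developing the acute phase were treated. Oral gavage (0.5 mL) daily from day 10 to day 21 post-SCW, with methylcellulose/Tween 20 vehicle as comparison. Four to eight animals per group, two paw volumes per animal. Paw volume measured on day 21 by water displacement plethysmometer.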

[11] = target: Cyclin-dependent kinase 2 (Homo sapiens) (UniProt P24941); experiment: Inhibition of CDK2 at 10 uM
[12] = target: Aurora kinase A (Homo sapiens) (UniProt O14965); experiment: Inhibition of AURKA at 10 uM
[13] = target: Epidermal growth factor receptor (Homo sapiens) (UniProt P00533); experiment: Inhibition of EGFR at 10 uM
Sequence of Epidermal growth factor receptor (Homo sapiens) (P00533 whole entry): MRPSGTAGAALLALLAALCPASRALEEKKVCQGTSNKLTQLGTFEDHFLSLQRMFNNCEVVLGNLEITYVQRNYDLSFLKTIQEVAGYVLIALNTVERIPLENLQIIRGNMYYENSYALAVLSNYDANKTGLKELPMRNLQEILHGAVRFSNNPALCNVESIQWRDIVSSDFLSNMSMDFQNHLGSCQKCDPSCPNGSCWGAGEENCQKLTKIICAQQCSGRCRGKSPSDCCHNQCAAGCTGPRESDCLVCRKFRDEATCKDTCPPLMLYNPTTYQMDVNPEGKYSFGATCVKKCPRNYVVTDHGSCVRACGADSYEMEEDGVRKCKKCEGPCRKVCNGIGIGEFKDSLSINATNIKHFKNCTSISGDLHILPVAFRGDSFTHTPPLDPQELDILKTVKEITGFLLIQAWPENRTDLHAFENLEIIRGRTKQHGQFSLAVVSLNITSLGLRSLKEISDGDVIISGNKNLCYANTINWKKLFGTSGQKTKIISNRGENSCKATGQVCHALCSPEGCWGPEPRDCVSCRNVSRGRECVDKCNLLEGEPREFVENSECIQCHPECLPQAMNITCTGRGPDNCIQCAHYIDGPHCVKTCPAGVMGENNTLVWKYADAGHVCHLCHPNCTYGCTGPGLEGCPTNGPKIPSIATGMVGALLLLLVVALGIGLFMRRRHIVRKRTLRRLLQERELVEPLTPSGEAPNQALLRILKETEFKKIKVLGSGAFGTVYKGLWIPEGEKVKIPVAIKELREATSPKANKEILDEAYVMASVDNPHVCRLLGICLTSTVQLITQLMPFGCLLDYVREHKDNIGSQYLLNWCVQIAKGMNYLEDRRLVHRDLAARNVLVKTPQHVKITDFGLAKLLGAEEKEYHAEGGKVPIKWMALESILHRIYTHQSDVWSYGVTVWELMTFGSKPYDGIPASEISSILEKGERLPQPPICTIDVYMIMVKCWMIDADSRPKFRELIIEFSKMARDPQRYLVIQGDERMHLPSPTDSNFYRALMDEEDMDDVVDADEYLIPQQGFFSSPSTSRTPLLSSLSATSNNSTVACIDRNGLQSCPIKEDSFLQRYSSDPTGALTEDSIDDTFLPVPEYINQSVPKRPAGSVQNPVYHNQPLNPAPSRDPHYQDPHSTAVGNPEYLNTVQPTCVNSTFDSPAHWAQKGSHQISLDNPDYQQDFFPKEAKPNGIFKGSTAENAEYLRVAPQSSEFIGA

[14] = target: Vascular endothelial growth factor receptor 1 (Homo sapiens) (UniProt P17948); experiment: Inhibition of FLT1 at 10 uM
[15] = target: Mitogen-activated protein kinase 3 (Homo sapiens) (UniProt P27361); experiment: Inhibition of ERK1 at 10 uM
[16] = target: Serine/threonine-protein kinase mTOR (Homo sapiens) (UniProt P42345); experiment: Inhibition of mTOR at 10 uM
[17] = target: Inhibitor of nuclear factor kappa-B kinase subunit beta (Homo sapiens) (UniProt O14920); experiment: Inhibition of IKK-beta at 10 uM
Sequence of Inhibitor of nuclear factor kappa-B kinase subunit beta (Homo sapiens) (O14920 whole entry): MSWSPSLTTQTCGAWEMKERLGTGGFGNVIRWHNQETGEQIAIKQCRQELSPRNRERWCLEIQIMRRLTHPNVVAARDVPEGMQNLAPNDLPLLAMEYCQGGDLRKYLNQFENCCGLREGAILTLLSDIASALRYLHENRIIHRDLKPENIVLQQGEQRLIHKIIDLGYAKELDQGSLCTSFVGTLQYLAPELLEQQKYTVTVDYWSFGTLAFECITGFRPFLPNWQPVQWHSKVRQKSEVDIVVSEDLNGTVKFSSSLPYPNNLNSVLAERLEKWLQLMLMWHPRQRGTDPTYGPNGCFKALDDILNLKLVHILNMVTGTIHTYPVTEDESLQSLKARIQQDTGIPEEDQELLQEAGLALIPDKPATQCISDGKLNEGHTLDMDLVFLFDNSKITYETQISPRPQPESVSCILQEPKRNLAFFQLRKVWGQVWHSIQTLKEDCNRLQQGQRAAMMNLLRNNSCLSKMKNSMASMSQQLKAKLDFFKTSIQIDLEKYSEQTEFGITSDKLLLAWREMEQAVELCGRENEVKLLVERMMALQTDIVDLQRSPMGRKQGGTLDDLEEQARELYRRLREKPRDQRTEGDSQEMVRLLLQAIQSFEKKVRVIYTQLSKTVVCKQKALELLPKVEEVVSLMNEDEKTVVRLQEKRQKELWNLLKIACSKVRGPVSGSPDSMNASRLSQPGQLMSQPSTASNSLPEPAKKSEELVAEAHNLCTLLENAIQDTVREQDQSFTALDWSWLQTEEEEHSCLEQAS

[18] = target: Interleukin-1 receptor-associated kinase 4 (Homo sapiens) (UniProt Q9NWZ3); experiment: Inhibition of IRAK4 at 10 uM
[19] = target: Tyrosine-protein kinase JAK1 (Homo sapiens) (UniProt P23458); experiment: Inhibition of JAK1 at 10 uM
[20] = target: Tyrosine-protein kinase JAK2 (Homo sapiens) (UniProt O60674); experiment: Inhibition of JAK2 at 10 uM
[21] = target: Tyrosine-protein kinase JAK3 (Homo sapiens) (UniProt P52333); experiment: Inhibition of JAK3 at 10 uM
[22] = target: Non-receptor tyrosine-protein kinase TYK2 (Homo sapiens) (UniProt P29597); experiment: Inhibition of TYK2 at 10 uM
Sequence of Non-receptor tyrosine-protein kinase TYK2 (Homo sapiens) (P29597 whole entry): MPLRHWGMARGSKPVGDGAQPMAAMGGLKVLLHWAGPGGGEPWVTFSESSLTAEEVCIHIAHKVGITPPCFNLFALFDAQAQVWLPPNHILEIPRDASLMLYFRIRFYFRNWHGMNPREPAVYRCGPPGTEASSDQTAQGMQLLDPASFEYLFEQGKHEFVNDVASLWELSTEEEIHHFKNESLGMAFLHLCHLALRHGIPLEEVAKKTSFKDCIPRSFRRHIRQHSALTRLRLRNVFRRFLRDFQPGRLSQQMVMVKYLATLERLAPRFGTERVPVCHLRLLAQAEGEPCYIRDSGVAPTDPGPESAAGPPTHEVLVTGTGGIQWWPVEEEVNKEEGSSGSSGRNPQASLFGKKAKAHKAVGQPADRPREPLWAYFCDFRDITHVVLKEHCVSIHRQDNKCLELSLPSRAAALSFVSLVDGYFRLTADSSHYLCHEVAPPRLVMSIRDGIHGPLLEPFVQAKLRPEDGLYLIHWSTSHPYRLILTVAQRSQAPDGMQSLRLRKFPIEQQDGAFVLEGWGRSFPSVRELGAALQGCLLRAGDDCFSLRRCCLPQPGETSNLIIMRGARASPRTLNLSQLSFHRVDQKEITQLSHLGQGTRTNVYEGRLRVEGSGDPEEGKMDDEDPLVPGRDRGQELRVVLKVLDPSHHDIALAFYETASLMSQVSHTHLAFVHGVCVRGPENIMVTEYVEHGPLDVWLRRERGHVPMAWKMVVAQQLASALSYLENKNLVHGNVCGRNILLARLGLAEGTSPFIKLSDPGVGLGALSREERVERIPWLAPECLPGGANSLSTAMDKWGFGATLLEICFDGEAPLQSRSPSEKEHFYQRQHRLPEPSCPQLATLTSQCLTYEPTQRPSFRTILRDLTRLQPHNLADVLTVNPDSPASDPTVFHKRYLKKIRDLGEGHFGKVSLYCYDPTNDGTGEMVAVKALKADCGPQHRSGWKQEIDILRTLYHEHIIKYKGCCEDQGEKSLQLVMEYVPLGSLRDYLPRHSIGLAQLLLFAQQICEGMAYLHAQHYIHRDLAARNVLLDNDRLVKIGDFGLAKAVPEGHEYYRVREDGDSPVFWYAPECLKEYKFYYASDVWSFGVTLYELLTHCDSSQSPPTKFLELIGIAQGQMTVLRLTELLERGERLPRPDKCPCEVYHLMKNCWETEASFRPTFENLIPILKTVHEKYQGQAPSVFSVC

[23] = target: Vascular endothelial growth factor receptor 2 (Homo sapiens) (UniProt P35968); experiment: Inhibition of VEGFR2 at 10 uM
[24] = target: Tyrosine-protein kinase Lck (Homo sapiens) (UniProt P06239); experiment: Inhibition of LCK at 10 uM
[25] = target: Dual specificity mitogen-activated protein kinase kinase 1 (Homo sapiens) (UniProt Q02750); experiment: Inhibition of MEK1 at 10 uM
Sequence of Dual specificity mitogen-activated protein kinase kinase 1 (Homo sapiens) (Q02750 whole entry): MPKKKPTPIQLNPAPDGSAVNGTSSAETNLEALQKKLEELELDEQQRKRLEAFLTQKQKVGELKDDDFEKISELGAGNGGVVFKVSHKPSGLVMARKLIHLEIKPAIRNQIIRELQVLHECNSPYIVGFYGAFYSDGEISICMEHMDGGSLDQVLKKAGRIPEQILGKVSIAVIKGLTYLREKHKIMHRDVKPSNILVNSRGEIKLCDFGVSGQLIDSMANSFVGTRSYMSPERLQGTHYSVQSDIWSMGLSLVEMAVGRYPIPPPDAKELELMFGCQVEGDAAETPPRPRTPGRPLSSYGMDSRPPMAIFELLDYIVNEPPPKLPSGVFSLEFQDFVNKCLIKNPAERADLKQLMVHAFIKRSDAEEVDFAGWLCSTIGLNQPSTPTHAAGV

[26] = target: Mitogen-activated protein kinase 13 (Homo sapiens) (UniProt O15264); experiment: Inhibition of p38delta at 10 uM
Sequence of Mitogen-activated protein kinase 13 (Homo sapiens) (O15264 whole entry): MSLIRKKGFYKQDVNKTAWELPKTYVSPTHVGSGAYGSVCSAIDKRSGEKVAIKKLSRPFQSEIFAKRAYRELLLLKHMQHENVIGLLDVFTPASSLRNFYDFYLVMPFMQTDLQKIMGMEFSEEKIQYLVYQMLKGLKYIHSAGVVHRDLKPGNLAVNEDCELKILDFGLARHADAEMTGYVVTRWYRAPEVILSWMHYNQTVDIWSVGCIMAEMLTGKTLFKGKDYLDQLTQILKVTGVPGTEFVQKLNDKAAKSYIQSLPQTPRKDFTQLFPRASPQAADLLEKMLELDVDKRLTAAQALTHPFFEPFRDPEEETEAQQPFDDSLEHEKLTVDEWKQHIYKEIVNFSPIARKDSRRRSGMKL

[27] = target: Mitogen-activated protein kinase 12 (Homo sapiens) (UniProt P53778); experiment: Inhibition of p38-gamma at 10 uM
[28] = Inhibition of JNK at 10 uM
[29] = target: MAP kinase-activated protein kinase 2 (Homo sapiens) (UniProt P49137); experiment: Inhibition of MK2 at 10 uM
[30] = target: High affinity nerve growth factor receptor (Homo sapiens) (UniProt P04629); experiment: Inhibition of TRKA at 10 uM
[31] = Inhibition of PDGFR at 10 uM
[32] = target: RAF proto-oncogene serine/threonine-protein kinase (Homo sapiens) (UniProt P04049); experiment: Inhibition of c-RAF at 10 uM
[33] = target: Rho-associated protein kinase 1 (Homo sapiens) (UniProt Q13464); experiment: Inhibition of ROCK1 at 10 uM
[34] = target: Rho-associated protein kinase 2 (Homo sapiens) (UniProt O75116); experiment: Inhibition of ROCK2 at 10 uM
[35] = target: Tyrosine-protein kinase ZAP-70 (Homo sapiens) (UniProt P43403); experiment: Inhibition of ZAP70 at 10 uM
Sequence of Tyrosine-protein kinase ZAP-70 (Homo sapiens) (P43403 whole entry): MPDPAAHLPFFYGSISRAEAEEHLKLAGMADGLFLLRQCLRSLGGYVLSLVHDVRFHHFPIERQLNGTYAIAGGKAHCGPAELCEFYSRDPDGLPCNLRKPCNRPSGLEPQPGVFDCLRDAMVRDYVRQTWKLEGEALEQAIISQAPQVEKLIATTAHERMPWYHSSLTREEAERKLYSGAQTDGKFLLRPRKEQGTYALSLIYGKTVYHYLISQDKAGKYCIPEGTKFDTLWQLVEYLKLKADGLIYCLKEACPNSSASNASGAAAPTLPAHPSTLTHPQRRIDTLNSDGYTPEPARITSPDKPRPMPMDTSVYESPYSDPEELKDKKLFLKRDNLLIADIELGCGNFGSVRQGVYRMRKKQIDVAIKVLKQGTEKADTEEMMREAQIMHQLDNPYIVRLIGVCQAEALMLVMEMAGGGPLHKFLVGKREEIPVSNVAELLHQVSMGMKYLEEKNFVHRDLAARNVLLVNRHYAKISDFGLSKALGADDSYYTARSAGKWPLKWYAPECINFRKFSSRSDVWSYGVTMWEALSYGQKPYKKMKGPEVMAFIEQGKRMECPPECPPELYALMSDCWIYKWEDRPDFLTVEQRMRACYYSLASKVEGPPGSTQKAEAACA

[36] = target: T1, Mitogen-activated protein kinase 14; experiment: Inhibition of p38alpha at 10 uM
[37] = target: Mitogen-activated protein kinase 11 (Homo sapiens) (UniProt Q15759); experiment: Inhibition of p38beta at 10 uM
Rattus norvegicus [38] = experiment: Antiinflammatory activity in Lewis rat assessed as inhibition of LPS-induced TNFalpha production at 20 mg/kg, po administered 2 hrs before LPS challenge by ELISA; assay type: functional; outline: as §1

SMILES: O=c1c(Br)c(OCc2ccc(F)cc2F)cc(CN2CCOCC2)n1-c1c(F)cccc1F
pIC50 [1]: 8.05

SMILES: CN(C)Cc1cc(OCc2ccc(F)cc2F)c(Cl)c(=O)n1-c1c(F)cccc1F
pIC50 [1]: 8.10

SMILES: Cc1cc(OCc2ccc(F)cc2F)c(Br)c(=O)n1-c1ccc(CN)cc1
pIC50 [1]: 7.29

SMILES: Cc1cc(OCc2ccc(F)cc2F)c(Br)c(=O)n1-c1ccc(CNC(=O)CN)cc1
pIC50 [1]: 7.82
pIC50 (PBMC): 6.93
remaining at 0.75 h, 2 µM [2]: 97%
remaining at 0.75 h, 2 µM [3]: 91%
inhibition in vivo at 5 mg/kg (Rattus norvegicus [4]): 64%

SMILES: O=c1c(Cl)c(OCc2ccc(F)cc2F)cc(CO)n1-c1c(F)cccc1F
inhibition [5]: < 50%
pIC50 [1]: 8.10
pIC50 (PBMC): 7.35
remaining at 0.75 h, 2 µM [2]: 70%
remaining at 0.75 h, 2 µM [3]: 69%
clearance [6]: 5.9 mL/min/kg
half-life [7]: 1.5 h
bioavailability [8]: 32%
inhibition in vivo at 5 mg/kg (Rattus norvegicus [4]): 81%
solubility [9]: < 10 µg/mL
inhibition in vivo at 60 mg/kg (Rattus norvegicus [10]): 33%
inhibition [11]: < 50%
inhibition [12]: < 50%
inhibition [13]: < 50%
inhibition [14]: < 50%
inhibition [15]: < 50%
inhibition [16]: < 50%
inhibition [17]: < 50%
inhibition [18]: < 50%
inhibition [19]: < 50%
inhibition [20]: < 50%
inhibition [21]: < 50%
inhibition [22]: < 50%
inhibition [23]: < 50%
inhibition [24]: < 50%
inhibition [25]: < 50%
inhibition [26]: < 50%
inhibition [27]: < 50%
inhibition [28]: < 50%
inhibition [29]: < 50%
inhibition [30]: < 50%
inhibition [31]: < 50%
inhibition [32]: < 50%
inhibition [33]: < 50%
inhibition [34]: < 50%
inhibition [35]: < 50%
inhibition [36]: Active
inhibition [37]: Active

SMILES: Cc1cc(OCc2ccc(F)cc2F)c(Br)c(=O)n1-c1cccc(C(=O)N(C)C)c1
pIC50 [1]: 6.99

SMILES: CNC(=O)c1cccc(-n2c(C)cc(OCc3ccc(F)cc3F)c(Br)c2=O)c1
pIC50 [1]: 7.77
pIC50 (PBMC): 7.35
remaining at 0.75 h, 2 µM [2]: 95%
remaining at 0.75 h, 2 µM [3]: 92%
clearance [6]: 8.1 mL/min/kg
half-life [7]: 3.1 h
bioavailability [8]: 3%
inhibition in vivo at 5 mg/kg (Rattus norvegicus [4]): 70%
solubility [9]: < 10 µg/mL

SMILES: Cc1cc(OCc2ccc(F)cc2F)c(Br)c(=O)n1-c1cccc(CNC(=O)CN)c1
pIC50 [1]: 6.58

Second part, led by results:

pIC50 [1]: 8.52
SMILES: Cc1cc(OCc2ccc(F)cc2F)c(Br)c(=O)n1-c1c(F)cc(OCC(N)=O)cc1F

pIC50 [1]: 8.10
SMILES: Cc1cc(OCc2ccc(F)cc2F)c(Br)c(=O)n1-c1c(F)cc(N(C)C)cc1F

pIC50 [1]: 8.22
SMILES: Cc1cc(OCc2ccc(F)cc2)c(Br)c(=O)n1-c1c(Cl)cccc1Cl

pIC50 [1]: 8.52
remaining at 0.75 h, 2 µM [2]: 60%
remaining at 0.75 h, 2 µM [3]: 80%
clearance [6]: 28.7 mL/min/kg
half-life [7]: 1.9 h
bioavailability [8]: 19%
solubility [9]: < 10 µg/mL
SMILES: Cc1cc(OCc2ccc(F)cc2F)c(Br)c(=O)n1-c1c(F)cccc1F
pIC50 (PBMC): 7.66
inhibition in vivo at 5 mg/kg (Rattus norvegicus [4]): 38%

pIC50 [1]: 8.70
remaining at 0.75 h, 2 µM [2]: 3%
remaining at 0.75 h, 2 µM [3]: 1%
SMILES: Cc1cccc(C)c1-n1c(C)cc(OCc2ccc(F)cc2F)c(Br)c1=O
pIC50 (PBMC): 7.60
inhibition in vivo at 20 mg/kg (Rattus norvegicus [38]): 66%

pIC50 [1]: 8.30
remaining at 0.75 h, 2 µM [2]: 39%
remaining at 0.75 h, 2 µM [3]: 65%
clearance [6]: 4 mL/min/kg
half-life [7]: 8.9 h
bioavailability [8]: 19%
solubility [9]: < 10 µg/mL
SMILES: O=c1c(Br)c(OCc2ccc(F)cc2F)cc(CO)n1-c1c(F)cccc1F
pIC50 (PBMC): 7.60
inhibition in vivo at 5 mg/kg (Rattus norvegicus [4]): 93%

pIC50 [1]: 9.00
SMILES: Cc1cc(OCc2ccc(F)cc2F)c(Br)c(=O)n1-c1c(Cl)cccc1Cl
